These results are taken from PubChem BioAssay.

Activity calls are given as the source filed them.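 The calls were made as follows, unless noted: active = compounds giving at least 50% inhibition in the cell-based MKP-3 phosphatase rescue imaging test; inactive = the rest.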

Experiment [1] in a line: inhibitors of TNFa-induced NFkB p65 translocation, primary screen, imaging, HUVEC, MLSMR starter and 10KST1 sets (AID 438;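 active = inhibition above 20% together with a positive visual image hit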;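 also: compound added about 3h40 before a 20 min TNFalpha stimulation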;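 as to inhibition: signal is the nuclear over cytoplasmic p65 intensity ratio per well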). Conditions: HUVEC TNFa-induced p65 nuclear translocation; cell count: measured here: nuclei count (cytotoxicity indicator), at 2.08 µM; inhibition: at 2 µM, stronger effect = higher value, 0% TNFa-plus-vehicle, 100% no-TNFa wells.
A short description of experiment [2]: endothelial E-selectin expression blockers – imaging, HUVEC, immunofluorescence, MLSMR starter and 10KST1 sets, primary screen (AID 487;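 active = visually confirmed hit in the image check and inhibition above 20%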;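 as to inhibition: signal is fraction of cell area covered by stained E-selectin grains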;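 as to nuclei count: 100% = median nuclei count of all wells on the same plate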). The note with it: HUVEC TNFalpha-induced E-selectin immunofluorescence imaging, at 2 µM; inhibition: stronger effect = higher value; nuclei count: measured here: cell number, toxicity.
Experiment [3] can be described thus: Primary imaging screen for DUSP6 inhibitors that restore phospho-Erk in transfected HeLa cells, chemical complementation (AID 609).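 As to inhibition: phospho-Erk level distribution per well compared with pooled transfected vehicle control wells.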 Conditions: HeLa MKP-3 transfected, phospho-Erk imaging KS statistic, at 10 µM, cells stimulated with TPA for 15 min.
The target of experiment [4] is Dual specificity protein phosphatase 6 (Homo sapiens) (UniProt Q16828). Described as above. The note with it: HeLa MKP-3 transfected, phospho-Erk imaging KS statistic; at 10 µM; stronger effect = higher value; cells stimulated with TPA for 15 min.
Dual specificity protein phosphatase 6 (Homo sapiens), sequence (Q16828 whole entry, looked up): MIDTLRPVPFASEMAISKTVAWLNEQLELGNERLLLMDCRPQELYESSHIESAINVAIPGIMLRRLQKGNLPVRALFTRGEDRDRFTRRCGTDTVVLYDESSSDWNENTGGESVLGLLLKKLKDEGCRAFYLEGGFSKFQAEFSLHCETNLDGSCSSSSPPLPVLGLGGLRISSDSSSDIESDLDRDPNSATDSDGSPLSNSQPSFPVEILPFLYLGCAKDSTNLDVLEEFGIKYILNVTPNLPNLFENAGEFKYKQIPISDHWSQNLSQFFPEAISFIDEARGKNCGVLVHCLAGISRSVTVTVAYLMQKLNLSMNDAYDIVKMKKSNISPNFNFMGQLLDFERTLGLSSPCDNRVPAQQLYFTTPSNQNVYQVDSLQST
Experiment [5] addresses Voltage-gated potassium channel subunit beta-2 (Rattus norvegicus) (UniProt P62483). The experiment can be described thus: inhibitors of rat Kvbeta2 reductase activity – biochemical, NADPH fluorescence, primary screen (AID 622;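 active = fluorescence slope higher than the sample average by over 3 SD, cut at about -0.22 in these data, passing the limit was not always enough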;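 also: slope of raw intensity against log time taken from 70 to 1610 s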). The note with it: recombinant KvBeta, 4-cyanobenzaldehyde reduction, at 10 µM, stronger effect = higher value.
For experiment [6] the target is unchanged. The experiment can be described thus: enhancers of rat Kvbeta2 NADPH turnover – biochemical, NADPH fluorescence, primary screen (AID 623;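 active = NADPH fluorescence slope more negative than the mean of all samples by about 3 SD, 99.7% confidence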;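 also: fluorescence intensity change per second fitted from 20 to 320 s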). The note with it: Recombinant KvBeta, NADPH fluorescence decrease slope, 10 min; at 10 µM; stronger effect = lower value.
Experiment [7] deals with Alpha-2C adrenergic receptor (Homo sapiens) (UniProt P18825). Briefly: compounds altering alpha2C-coupled GIRK flux – cell-based, HEK293 alpha2C/GIRK1/2, thallium flux, primary screen (AID 624;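 active = fluorescence slope after compound addition differing from the mean of all screened samples at 99.7% confidence, in either direction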;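 also: slope of fluorescence ratio to pre-addition baseline per second over 15 to 24 s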). The note with it: thallium flux BTC fluorescence, at 10 µM, actives lie on both sides.
Alpha-2C adrenergic receptor (Homo sapiens), sequence (P18825 whole entry, looked up): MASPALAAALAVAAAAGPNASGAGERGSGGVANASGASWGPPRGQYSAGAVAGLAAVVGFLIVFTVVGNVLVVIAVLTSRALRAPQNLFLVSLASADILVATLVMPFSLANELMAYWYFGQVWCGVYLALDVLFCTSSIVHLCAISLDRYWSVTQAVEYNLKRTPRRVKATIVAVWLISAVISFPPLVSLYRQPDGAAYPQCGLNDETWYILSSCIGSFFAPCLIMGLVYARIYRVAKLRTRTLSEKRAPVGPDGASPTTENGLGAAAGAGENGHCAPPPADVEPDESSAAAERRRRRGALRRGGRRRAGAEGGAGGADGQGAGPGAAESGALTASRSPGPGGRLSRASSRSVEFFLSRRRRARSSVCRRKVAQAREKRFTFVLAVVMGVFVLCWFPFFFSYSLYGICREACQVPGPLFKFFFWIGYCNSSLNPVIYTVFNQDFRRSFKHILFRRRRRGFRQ
Experiment [8] is described as follows: inhibitors of larval lipid processing in zebrafish, primary screen, whole organism, PED6 fluorescence, gall bladder and intestine (AID 686;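 active = a full or partial loss of lipid-probe fluorescence in the fish gall bladder, intestine or both, judged by eye; inactive = no fluorescence loss, or compound toxic to the fish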;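 also: larvae 5 to 7 days old with five fish per well; signal comes from phospholipase A2 cleavage of quenched PED6 carried via bile; overnight exposure to compound and PED6 before scoring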). The note with it: Zebrafish larvae PED6 lipid processing, fluorescence scoring; screened at 20 µM (by protocol). A digest of the protocol: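 Test system – live zebrafish larvae aged 5-7 days, whole organism · Buffer or medium – E3 fish medium · Reagent – quenched phospholipase substrate PED6, 100 nM final, ingested by larvae · Doses – 20 µM single dose · Incubation – overnight compound and PED6 incubation · Technique – visual fluorescence microscopy scoring of gall bladder, gut · Read-out basis – visual per-well fluorescence inhibition score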

Experiment [9] in a line: loss of swimming-algae plug formation – whole organism, Chlamydomonas reinhardtii, WT vs cilia-less mutant, absorbance, 96-well, primary screen (AID 463189;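 active = inhibition at or above 50% relative to wild type and mutant plate controls; inactive = inhibition below 50%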;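 also: 0% = wild type cc124 cells in DMSO and 100% = ciliumless bld1 mutant cells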). Conditions: Chlamydomonas reinhardtii gravitaxis, OD600 absorbance, 2 days; at 10 µM; stronger effect = higher value.
The mark [10] stands for this setting: measured here: cell density z-score.
Setting [11] is: measured here: nuclear c-Myc green intensity z-score.
[12] abbreviates: measured here: nuclear pErk red intensity z-score, stronger effect = higher value.

Voltage-gated potassium channel subunit beta-2 (Rattus norvegicus), sequence (P62483 whole entry, looked up): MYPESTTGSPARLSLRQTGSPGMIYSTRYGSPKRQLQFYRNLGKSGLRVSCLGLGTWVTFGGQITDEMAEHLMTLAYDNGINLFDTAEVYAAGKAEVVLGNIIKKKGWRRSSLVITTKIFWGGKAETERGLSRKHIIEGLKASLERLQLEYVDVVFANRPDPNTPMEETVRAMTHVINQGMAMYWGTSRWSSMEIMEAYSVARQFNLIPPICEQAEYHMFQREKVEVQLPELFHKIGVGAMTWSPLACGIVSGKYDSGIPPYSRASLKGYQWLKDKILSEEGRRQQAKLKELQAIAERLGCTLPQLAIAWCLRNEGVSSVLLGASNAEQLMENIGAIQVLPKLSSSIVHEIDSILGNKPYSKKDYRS

Take `CN1CCc2c(sc3c2C(=O)NC(c2ccco2)N3)C1` (centres undefined): the cell count in [1] came out at 554. Further, the inhibition is -12% (inactive) in experiment [1], -9.3% (inactive) in [2], 4.72% (inactive) in experiment [4] and 7.66% (inactive) in experiment [9]. The nuclei count in experiment [2] turned out to be 170%. Further, the z-score was -0.0126 in experiment [3] (setting [10]), -0.484 in experiment [3] (setting [11]) and 0.477 in [3] (setting [12]). Besides, the fluorescence slope in experiment [5] was -0.43 (inactive). For the same compound, the NADPH fluorescence slope in experiment [6] was -3.1e-06 (inactive). In addition, the slope in experiment [7] is 0.00594 (inactive). Also, the compound was called inactive in experiment [8].
For the compound `Fc1ccc2[nH]c3c(N4CCN(C5CCCCC5)CC4)ncnc3c2c1`, the cell count in experiment [1] was found to be 501. Moreover, the inhibition in [1] is -4.2% (inactive); in [2], -68.6% (inactive); in [4] it was -6.48% (inactive); in experiment [9], 128% (active). Also, in experiment [2], the nuclei count was 153%. The z-score was -1.35 in [3] (setting [10]), 0.234 in [3] (setting [11]) and 1.42 in [3] (setting [12]). Also, the fluorescence slope in [5] is -0.152 (inactive). In [6], the NADPH fluorescence slope was -1.9e-06 (inactive). Besides, the slope in experiment [7] is 0.00383 (inactive). For the same compound, in experiment [8], the compound was classed as inactive.
For the compound `N#CCCn1cnc2c(=S)nc[nH]c21`, in [1], the cell count turned out to be 355. Besides, the inhibition in experiment [1] was -12.9% (inactive); in experiment [2], -142% (inactive); in [4], 1.6e-07% (inactive); in experiment [9] it was -4.04% (inactive). For the same compound, the nuclei count in experiment [2] worked out at 181%. Besides, the z-score was 0.101 in experiment [3] (setting [10]), 0.0894 in experiment [3] (setting [11]) and 1.37 in experiment [3] (setting [12]). Also, the fluorescence slope in experiment [5] was -0.438 (inactive). For the same compound, the NADPH fluorescence slope in [6] was -0.000132 (inactive). In addition, the slope in [7] is 0.00509 (inactive). The compound was called inactive in experiment [8].
Regarding `COC(=O)CNc1nc(-c2cccnc2)nc2ccccc12`, the cell count in [1] amounted to 543. For the same compound, the inhibition in [1] is -5.9% (inactive); in [2], -23.5% (inactive); in [4] it was -11.9% (inactive); in experiment [9], -0.905% (inactive). This compound returned a nuclei count in experiment [2] of 156%. For the same compound, the results for the z-score in [3] (setting [10]), in experiment [3] (setting [11]) and in experiment [3] (setting [12]) were -0.375, 1.95 and 0.774, respectively. In addition, in experiment [5], the fluorescence slope is -0.327 (inactive). Moreover, the NADPH fluorescence slope in experiment [6] was 8.2e-06 (inactive). For the same compound, the slope in experiment [7] was 0.0052 (inactive). For the same compound, the outcome in [8] was inactive.
With `CCOC(=O)c1cc2c(=O)n3cccc(C)c3nc2n(Cc2cccnc2)c1=N`, the cell count in experiment [1] amounted to 583. Also, the inhibition in experiment [1] was 3.3% (inactive); in experiment [2], -66.9% (inactive); in experiment [4], 4.25% (inactive); in [9], 58.8% (active). The nuclei count in experiment [2] was found to be 157%. In addition, the z-score in experiment [3] (setting [10]) was 0.481; in [3] (setting [11]), -1.62; in experiment [3] (setting [12]) it was 0.0154. Moreover, the fluorescence slope in experiment [5] is -0.457 (inactive). For the same compound, the NADPH fluorescence slope in experiment [6] is -0.000115 (inactive). Moreover, the slope in [7] was 0.00416 (inactive). The call in experiment [8] was inactive.
As for `COCCNc1oc(-c2ccc(Cl)cc2)nc1C#N`, the cell count in experiment [1] is 465. Also, the inhibition in experiment [1] is -6.3% (inactive); in experiment [2], -25.2% (inactive); in experiment [4] it was 2.46% (inactive); in experiment [9] it was 10.6% (inactive). For the same compound, in experiment [2], the nuclei count is 161%. Further, the z-score is 1.04 in experiment [3] (setting [10]), -0.285 in [3] (setting [11]) and -0.188 in experiment [3] (setting [12]). For the same compound, the fluorescence slope in experiment [5] was -0.17 (inactive). Moreover, the NADPH fluorescence slope in [6] was 9.3e-06 (inactive). In experiment [7], the slope was 0.00534 (inactive). In addition, the call in [8] was inactive.
In the case of `Cc1cc(C)cc(-n2c3nc4ccccc4nc3c3c(=O)n(Cc4ccco4)cnc32)c1`, the cell count in [1] was found to be 319. Also, the inhibition in experiment [1] was -15.5% (inactive); in experiment [2] it was -94.4% (inactive); in experiment [4], 3.5% (inactive); in [9], -2.54% (inactive). In [2], the nuclei count was 134%. Moreover, the figures for the z-score in experiment [3] (setting [10]), in experiment [3] (setting [11]) and in [3] (setting [12]) were 0.126, -0.244 and -0.872, respectively. In addition, the fluorescence slope in [5] was -0.396 (inactive). The NADPH fluorescence slope in experiment [6] is -0.000101 (inactive). For the same compound, the slope in experiment [7] is 0.0051 (inactive). In experiment [8], the compound was classed as inactive.
Regarding `COc1nc(N(C)S(=O)(=O)c2ccc(C)cc2)nc(C)c1Cl`, the cell count in [1] is 587. The inhibition in experiment [1] was -20% (inactive); in experiment [2], -69% (inactive); in experiment [4], 7.73% (inactive); in [9], -4.99% (inactive). Also, the nuclei count in experiment [2] was determined as 177%. For the same compound, the z-score was -0.267 in experiment [3] (setting [10]), -0.856 in experiment [3] (setting [11]) and 1.29 in experiment [3] (setting [12]). The fluorescence slope in experiment [5] was -0.362 (inactive). Moreover, the NADPH fluorescence slope in experiment [6] is -1.7e-05 (inactive). In experiment [7], the slope is 0.00412 (inactive). In addition, in [8], the compound was classed as inactive.
With `COc1ccccc1N1CCN(CCOc2c(OC)cccc2OC)CC1`, the cell count in experiment [1] came to 492. The inhibition in experiment [1] is -10.5% (inactive); in experiment [2] it was -105% (inactive); in [4], -3.98% (inactive); in experiment [9], -3.94% (inactive). Besides, the nuclei count in experiment [2] came out at 116%. For the same compound, the z-score in experiment [3] (setting [10]) is -1.56; in experiment [3] (setting [11]), 1.65; in [3] (setting [12]) it was 0.711. The fluorescence slope in experiment [5] is -0.469 (inactive). Further, the NADPH fluorescence slope in experiment [6] is -0.000262 (inactive). Further, the slope in experiment [7] is 0.00445 (inactive). Besides, in experiment [8], the outcome was inactive.
For `Cc1nnc(C)n1/N=C/c1cc(Br)cc(Br)c1O`, the cell count in [1] came out at 354. Also, the inhibition is 3.7% (inactive) in experiment [1], -46.9% (inactive) in experiment [2], 1.6e-07% (inactive) in experiment [4] and 4.5% (inactive) in [9]. In [2], this compound displayed a nuclei count of 156%. Moreover, the z-score in experiment [3] (setting [10]) is 0.57; in experiment [3] (setting [11]), 0.148; in experiment [3] (setting [12]), -0.137. Further, in experiment [5], the fluorescence slope is -0.368 (inactive). Further, the NADPH fluorescence slope in experiment [6] is -0.000109 (inactive). For the same compound, in experiment [7], the slope was 0.00748 (inactive). Further, in experiment [8], the compound was classed as inactive.
`O=S(=O)(c1ccccc1)N1CCC(N2CCN(c3ccccc3)CC2)CC1`: in experiment [1], the cell count came to 454. The inhibition in experiment [1] was -26.3% (inactive); in [2], -98.2% (inactive); in experiment [4], -3.95% (inactive); in [9], 1.95% (inactive). Also, the nuclei count in [2] came to 140%. Besides, the z-score in [3] (setting [10]) was -1.37; in experiment [3] (setting [11]), -0.201; in [3] (setting [12]) it was -1.07. In addition, the fluorescence slope in [5] is -0.326 (inactive). In addition, the NADPH fluorescence slope in experiment [6] was 1.7e-05 (inactive). Also, the slope in [7] is 0.006 (inactive). The compound was called inactive in experiment [8].
Regarding `CSc1nc(Oc2ccc(=O)[nH]n2)nc(N(C)C)n1`, the cell count in experiment [1] was 619. For the same compound, the inhibition is -0.7% (inactive) in [1], -20.1% (inactive) in experiment [2], -2.69% (inactive) in experiment [4] and 9.17% (inactive) in experiment [9]. In experiment [2], this compound gave a nuclei count of 148%. Also, the z-score in [3] (setting [10]) is -0.384; in experiment [3] (setting [11]), -0.165; in experiment [3] (setting [12]), 1.66. Moreover, the fluorescence slope in experiment [5] is -0.314 (inactive). The NADPH fluorescence slope in [6] is 2.2e-06 (inactive). For the same compound, in experiment [7], the slope was 0.00466 (inactive). The outcome in experiment [8] was inactive.
As for `CNS(=O)(=O)c1cccc2nsnc12`, the cell count in experiment [1] was determined as 592. Moreover, the inhibition in experiment [1] is -20.7% (inactive); in [2], -98.5% (inactive); in experiment [4], -15% (inactive); in experiment [9], 11.1% (inactive). In addition, the nuclei count in [2] is 141%. The z-score in experiment [3] (setting [10]) was -1.23; in experiment [3] (setting [11]), 0.529; in experiment [3] (setting [12]), 1.87. Also, in experiment [5], the fluorescence slope was -0.51 (inactive). Moreover, the NADPH fluorescence slope in experiment [6] was -3.5e-05 (inactive). The slope in [7] was 0.005 (inactive). Besides, the call in experiment [8] was inactive.
